Results published in ChEMBL document CHEMBL3994675, “Carbamylmethyl Mercaptoacetate Thioether: A Novel Scaffold for the Development of L1 Metallo-β-lactamase Inhibitors” (ACS Med Chem Lett, 2017).

What was measured:
[1] = Inhibition of L1 (unknown origin) expressed in Escherichia coli DH10B harboring pBC SK(+)-L1 assessed as potentiation of cefazolin-induced antibacterial activity by measuring cefazolin MIC at 1024 ug/ml after 12 hrs macrodilution broth method
Method in brief: (§1)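 Cefazolin MICs were read for E. coli DH10B carrying pBC SK(+)-L1 across a series of inhibitor concentrations. Cefazolin alone (no inhibitor) on the same strain served as the reference MIC. E. coli not expressing L1 was tested alongside as the susceptible comparator.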

Escherichia coli [2] = experiment: Growth inhibition of Escherichia coli DH10B harboring pBC SK(+)-L1 at 1024 ug/ml after 12 hrs macrodilution broth method; parameters: species or system K-12 substr. DH10B
Method in brief: (§2)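 Cefazolin MIC determined for E. coli DH10B carrying pBC SK(+)-L1 and for E. coli not expressing L1, with and without compound.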

[3] = Inhibition of ImiS (unknown origin) expressed in Escherichia coli BL21(DE3) at 100 uM using imipenem as substrate preincubated for 3 to 60 mins followed by substrate addition by UV-Visible spectrophotometric method relative to control; settings: TDE = time-dependent effect
Method in brief: (§3)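 Purified enzyme preincubated with 100 μM inhibitor in its enzyme-specific buffer, then substrate added: 50 μM cefazolin for IMP-1 and L1, 40 μM imipenem for ImiS. Hydrolysis followed by UV-vis spectrophotometry. Preincubation times of 3–60 min were tested. % inhibition = activity without inhibitor (100%) minus residual activity.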

[4] = Inhibition of IMP1 (unknown origin) expressed in Escherichia coli BL21(DE3) at 100 uM using cefazolin as substrate preincubated for 30 mins followed by substrate addition by UV-Visible spectrophotometric method relative to control; method in brief: as §3
[5] = Inhibition of L1 (unknown origin) expressed in Escherichia coli BL21(DE3) using cefazolin as substrate preincubated for 30 mins followed by substrate addition by UV-Visible spectrophotometric method
Method in brief: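 L1 IC50 measured in 30 mM Tris, pH 8.5, with cefazolin as substrate and inhibitor at 0.1–20 μM. Run in triplicate; mean ± SD reported.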

[6] = Inhibition of ImiS (unknown origin) expressed in Escherichia coli BL21(DE3) at 100 uM using imipenem as substrate preincubated for 30 mins followed by substrate addition by UV-Visible spectrophotometric method relative to control; method in brief: as §3
[7] = Inhibition of L1 (unknown origin) expressed in Escherichia coli BL21(DE3) at 100 uM using cefazolin as substrate preincubated for 30 mins followed by substrate addition by UV-Visible spectrophotometric method relative to control; method in brief: as §3
Escherichia coli [8] = experiment: Growth inhibition of Escherichia coli DH10B at 1024 ug/ml after 12 hrs macrodilution broth method; parameters: species or system K-12 substr. DH10B; method in brief: as §2
[9] = Inhibition of IMP1 (unknown origin) expressed in Escherichia coli BL21(DE3) at 100 uM using cefazolin as substrate preincubated for 3 to 60 mins followed by substrate addition by UV-Visible spectrophotometric method; settings: TDE = time-dependent effect; method in brief: as §3
L929 = experiment: Cytotoxicity against mouse L929 cells assessed as reduction in cell viability up to 400 uM after 48 hrs by CCK assay; type: cell-based; settings: l929, 48 h
Method in brief: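 L-929 mouse fibroblasts exposed to compound at 12.5, 25, 50, 100, 200 and 400 μM working concentrations; cell viability measured.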

[10] = Inhibition of L1 (unknown origin) expressed in Escherichia coli BL21(DE3) at 100 uM using cefazolin as substrate preincubated for 3 to 60 mins followed by substrate addition by UV-Visible spectrophotometric method relative to control; settings: TDE = time-dependent effect; method in brief: as §3
[11] = Mixed-type inhibition of L1 (unknown origin) expressed in Escherichia coli BL21(DE3) using varying levels of cefazolin as substrate preincubated for 30 mins followed by substrate addition by Michaelis-Menten plot analysis
[12] = Inhibition of L1 (unknown origin) expressed in Escherichia coli DH10B harboring pBC SK(+)-L1 assessed as potentiation of cefazolin-induced antibacterial activity by measuring cefazolin MIC at 256 ug/ml after 12 hrs macrodilution broth method; method in brief: as §1
[13] = Inhibition of L1 (unknown origin) expressed in Escherichia coli DH10B harboring pBC SK(+)-L1 assessed as potentiation of cefazolin-induced antibacterial activity by measuring cefazolin MIC at 8 ug/ml after 12 hrs macrodilution broth method; method in brief: as §1
[14] = Inhibition of L1 (unknown origin) expressed in Escherichia coli DH10B harboring pBC SK(+)-L1 assessed as potentiation of cefazolin-induced antibacterial activity by measuring cefazolin MIC at 16 ug/ml after 12 hrs macrodilution broth method; method in brief: as §1
[15] = Inhibition of L1 (unknown origin) expressed in Escherichia coli DH10B harboring pBC SK(+)-L1 assessed as potentiation of cefazolin-induced antibacterial activity by measuring cefazolin MIC at 128 ug/ml after 12 hrs macrodilution broth method; method in brief: as §1
[16] = Inhibition of L1 (unknown origin) expressed in Escherichia coli DH10B harboring pBC SK(+)-L1 assessed as potentiation of cefazolin-induced antibacterial activity by measuring cefazolin MIC at 64 ug/ml after 12 hrs macrodilution broth method; method in brief: as §1
[17] = Inhibition of L1 (unknown origin) expressed in Escherichia coli DH10B harboring pBC SK(+)-L1 assessed as potentiation of cefazolin-induced antibacterial activity by measuring fold reduction in cefazolin MIC at 1024 ug/ml after 12 hrs macrodilution broth method relative to cefazolin alone; method in brief: as §1
[18] = Inhibition of L1 (unknown origin) expressed in Escherichia coli DH10B harboring pBC SK(+)-L1 assessed as potentiation of cefazolin-induced antibacterial activity by measuring cefazolin MIC at 4 ug/ml after 12 hrs macrodilution broth method; method in brief: as §1
[19] = Inhibition of L1 (unknown origin) expressed in Escherichia coli DH10B harboring pBC SK(+)-L1 assessed as potentiation of cefazolin-induced antibacterial activity by measuring cefazolin MIC at 512 ug/ml after 12 hrs macrodilution broth method; method in brief: as §1
[20] = Inhibition of L1 (unknown origin) expressed in Escherichia coli DH10B harboring pBC SK(+)-L1 assessed as potentiation of cefazolin-induced antibacterial activity by measuring cefazolin MIC at 32 ug/ml after 12 hrs macrodilution broth method; method in brief: as §1
[21] = Chemical stability in pH 7 Tris buffer after 4 days by UV-Visible spectral analysis; type: physicochemical; settings: pH 7, 96 h
Method in brief: (§4)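 Compounds incubated in aqueous solution at pH 5.0, 7.0 and 9.0 for 4 days; stability followed by UV-vis spectra.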

[22] = Chemical stability in pH 5 Tris buffer after 4 days by UV-Visible spectral analysis; type: physicochemical; settings: pH 5, 96 h; method in brief: as §4
[23] = Chemical stability in pH 9 Tris buffer after 4 days by UV-Visible spectral analysis; type: physicochemical; settings: pH 9, 96 h; method in brief: as §4

Row | SMILES | MIC [1] [µg/mL] | growth inhibition (GI) (Escherichia coli [2]) | inhibition [3] | inhibition [4] [%] | IC50 [5] [µM] | inhibition [6] [%] | inhibition [7] [%] | growth inhibition (GI) (Escherichia coli [8]) | inhibition [9] | inhibition [10] | also measured
1 | O=C([O-])CSCC(=O)Nc1ccccc1[N+](=O)[O-].[K+] | 16 | Non-Toxic | Tde | 44 | 4.21 | 21 | 77 | Non-Toxic | Tde | Tde | Activity (L929): Non-Toxic
2 | CCc1ccccc1NC(=O)CSCC(=O)[O-].[K+] | 16 | Non-Toxic | Tde | 80 | 0.59 | 21 | 92 | Non-Toxic | Tde | Tde | Ki [11]: 3.7 µM
3 | O=C([O-])CSCC(=O)Nc1ccccc1O.[K+] | 8 | Non-Toxic | Tde | 40 | 0.58 | 74 | 95 | Non-Toxic | Tde | Tde | 
4 | O=C([O-])CSCC(=O)Nc1ccccc1.[K+] | 16 | Non-Toxic | Tde | 43 | 0.98 | 18 | 92 | Non-Toxic | Tde | Tde | Activity (L929): Non-Toxic
5 | CCCCc1ccc(NC(=O)CSCC(=O)[O-])cc1.[K+] | 2 | Non-Toxic | Tde | 64 | 0.43 | 29 | 97 | Non-Toxic | Tde | Tde | MIC [12]: 8 µg/mL; MIC [13]: 16 µg/mL; MIC [14]: 16 µg/mL; MIC [15]: 16 µg/mL; MIC [16]: 16 µg/mL; fold change (FC) [17]: 8; MIC [18]: 16 µg/mL; MIC [19]: 8 µg/mL; MIC [20]: 16 µg/mL
6 | Cc1ccccc1NC(=O)CSCC(=O)[O-].[K+] | 16 | Non-Toxic | Tde | 50 | 0.46 | 24 | 95 | Non-Toxic | Tde | Tde | 
7 | O=C([O-])CSCC(=O)Nc1ccc(C(=O)O)cc1.[K+] | 16 | Non-Toxic | Tde | 71 | 7.5 | 87 | 75 | Non-Toxic | Tde | Tde | 
8 | O=C([O-])CSCC(=O)NCc1ccccc1.[K+] | 16 | Non-Toxic | Tde | 51 | 0.46 | 21 | 97 | Non-Toxic | Tde | Tde | 
9 | CCCCNC(=O)CSCC(=O)[O-].[K+] | 16 | Non-Toxic | Tde | 55 | 1.23 | 20 | 89 | Non-Toxic | Tde | Tde | 
10 | O=C([O-])CSCC(=O)Nc1cccc(Cl)c1.[K+] | 16 | Non-Toxic | Tde | 48 | 2.01 | 34 | 79 | Non-Toxic | Tde | Tde | Ki [11]: 31.8 µM
11 | O=C([O-])CSCC(=O)Nc1ccccc1Cl.[K+] | 16 | Non-Toxic | Tde | 53 | 1.04 | 39 | 80 | Non-Toxic | Tde | Tde | Stability [21]: Unstable; Stability [22]: Unstable; Stability [23]: Unstable
12 | CC(C)CNC(=O)CSCC(=O)[O-].[K+] | 16 | Non-Toxic | Tde | 59 | 3.81 | 23 | 78 | Non-Toxic | Tde | Tde | 
13 | CC(C)(C)NC(=O)CSCC(=O)[O-].[K+] | 16 | Non-Toxic | Tde | 69 | 0.75 | 21 | 91 | Non-Toxic | Tde | Tde | Activity (L929): Non-Toxic
14 | O=C([O-])CSCC(=O)Nc1ccc([N+](=O)[O-])cc1.[K+] | 2 | Non-Toxic | Tde | 45 | > 20 | 85 | 71 | Non-Toxic | Tde | Tde | MIC [12]: 8 µg/mL; MIC [13]: 16 µg/mL; MIC [14]: 16 µg/mL; MIC [15]: 8 µg/mL; MIC [16]: 16 µg/mL; fold change (FC) [17]: 8; MIC [18]: 16 µg/mL; MIC [19]: 8 µg/mL; MIC [20]: 16 µg/mL
15 | O=C([O-])CSCC(=O)Nc1ccc(Cl)cc1.[K+] | 16 | Non-Toxic | Tde | 48 | 20 | 25 | 73 | Non-Toxic | Tde | Tde | 
